Screens: PubChem BioAssay, several laboratories
Autophagy HCS – alters autophagy in cells; MEF GFP-LC3 puncta imaging; test concentration mostly 10 µM; calls only at 10 µM (by protocol); 0.98% of 190,000 active; AID 463193;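 active = percentage of spot-positive cells more than 3 SD above its plate mean, without a fluorescence outlier flag or 80% toxicity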;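 also: spot-positive cell cutoff set from DMSO-treated cells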
MT stabilizer – stabilizes microtubules in HeLa cells. HeLa tubulin immunostaining HCS, 24 h; share of cells brighter than vehicle mean+2SD. % tubulin-high responders, % at 10 µM. 0.83% of 200,000 active;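 active = plate Z-score above 3 for both tubulin-high and condensed-nucleus cell shares, with cell loss under 80%, at 10 µM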;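 also: anti alpha tubulin signal scored within the nucleus-defined area of each cell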
ABCG2 block – human ABCG2 inhibition, ABCB1 as counter-screen; IgMXP3 cells, JC-1 efflux, flow cytometry; Q9UNQ0; 0.1% of 190,000 active; inhibition, % at 6.6 µM;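 active = inhibition above 80%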;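 also: 0% = DMSO and 100% = nicardipine control wells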
Target sequence (Q9UNQ0 whole entry, looked up): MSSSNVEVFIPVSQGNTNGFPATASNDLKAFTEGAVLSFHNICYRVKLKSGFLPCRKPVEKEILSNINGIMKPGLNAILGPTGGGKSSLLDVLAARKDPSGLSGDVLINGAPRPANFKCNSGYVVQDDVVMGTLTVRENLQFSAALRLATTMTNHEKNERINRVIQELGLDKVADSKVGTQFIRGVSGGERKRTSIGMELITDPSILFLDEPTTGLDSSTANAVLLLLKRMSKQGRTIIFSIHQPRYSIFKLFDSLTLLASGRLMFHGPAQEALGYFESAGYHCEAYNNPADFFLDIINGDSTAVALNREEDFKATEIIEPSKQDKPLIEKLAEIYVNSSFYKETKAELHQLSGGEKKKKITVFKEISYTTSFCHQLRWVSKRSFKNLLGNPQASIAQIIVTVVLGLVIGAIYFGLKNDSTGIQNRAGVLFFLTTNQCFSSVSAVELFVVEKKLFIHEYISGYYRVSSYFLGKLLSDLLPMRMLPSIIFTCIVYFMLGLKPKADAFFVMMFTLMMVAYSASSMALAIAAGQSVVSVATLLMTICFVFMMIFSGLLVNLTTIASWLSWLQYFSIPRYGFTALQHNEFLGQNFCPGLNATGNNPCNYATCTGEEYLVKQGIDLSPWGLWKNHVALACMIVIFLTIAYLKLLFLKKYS
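Read-out basis: Efflux inhibition in percent versus controls | Test system: ABCG2 IgMXP3 and barcoded ABCB1 CCRF-Adr cell mix | Quantity: 3 million cells/mL in well | Schedule: 10 min at 25 °C | Control set: Nicardipine as high control, DMSO as low control | Reagent: JC-1 as fluorescent efflux pump substrate | Signal: Flow cytometry of retained JC-1 fluorescence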
b-catenin transl – beta-catenin nuclear translocation modulation; HeLa beta-catenin nuclear translocation, immunofluorescence imaging; nuclear translocation activity, % at 5 µM; 0.3% of 190,000 active; AID 1665;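 active = nuclear translocation activity above 50% at 5 µM, with a well cell count of 50 or more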;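 also: per-cell ratio of nuclear to cytoplasmic median beta-catenin stain intensity; plate controls were DMSO negative control for no effect and GSK-3 inhibitor IX positive control for full effect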
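Test system: human HeLa cell line; Doses: 5 µM primary, 0.02–20 µM confirmation; Incubation: 24 h compound exposure, 37°C; Detection: beta-catenin immunofluorescence imaging with DAPI; Read-out: beta-catenin nuclear/cytoplasmic ratio, % activation.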
Arbovirus inh – blocks arbovirus infection; arbovirus infection cell-based antiviral screen; inhibition, % at 10 µM; 0.37% of 200,000 active; in the data active = inhibition above about 30%
ABCB1 block – inhibitors of human ABCB1 transporter, ABCG2 counter-screen. 0.067% of 190,000 active. inhibition, % at 6.6 µM. AID 1326. P08183. CCRF-Adr cells, JC-1 efflux, flow cytometry; in the data active = inhibition above about 40%;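 also: 0% = vehicle and 100% = reference inhibitor; higher value means more JC-1 retained so stronger ABCB1 efflux block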
Starred values were filed as active, the others as inactive; i = inactive; . = no result given; + = active, no number. Shown are actives, neighbours in structure and some others; about 2.1% of the full set was active somewhere.

SMILES	Autophagy HCS	MT stabilizer	ABCG2 block	b-catenin transl	Arbovirus inh	ABCB1 block
COC(=O)C1=C(C)NC(C)=C(C(=O)OC)C1C(=O)OCC(=O)c1ccc(F)cc1	i	9	1	1	0	0
O=C(C[n+]1cc(-c2ccc(Cl)cc2)n2c1CCC2)Nc1nc(-c2ccc(F)cc2)cs1	.	.	.	0	.	.
O=C(NNS(=O)(=O)c1ccc2ccccc2c1)c1cccnc1	i	5	-3	0	-3	0
COc1ccccc1S(=O)(=O)Cc1ccc(C(=O)N2CCN(c3ccc(C)cc3)C(C)C2)o1 (stereo not given)	i	17	6	-1	-4	4
COc1cc(C(=O)Nc2ccc(S(=O)(=O)N(C)c3ccccc3)cc2)cc(OC)c1OC	i	2	-2	1	-12	0
CCOC(=O)C(C(=O)OCC)c1cc(Br)c2noc3c2c1C(=O)c1ccccc1-3	+	3	+	6	-28	156*
C#CCOCCOCCOCCNc1nc(N2CCN(C(=O)[C@H](CCC(=O)O)n3cc(C(N)Cc4ccc(O)cc4)nn3)CC2)nc(N2CCN(C(=O)[C@H](CCC(=O)O)n3cc(C(N)[C@H](C)CC)nn3)CC2)n1 (stereo not given in full)	i	2	3	-4	3	0
CNC(=S)/N=C/NOCc1ccc(Cl)cc1Cl	+	5	5	-3	-33	1
c1ccc(OCCCCN2CCOCC2)cc1	i	2	-2	.	-2	0
COC(=O)Nc1ccc(S(=O)(=O)N2CCC(C(=O)N(C)C3CCCCC3)CC2)cc1	i	3	3	-1	30*	1
O=C1CN(c2nc(-c3cccs3)nc3sc4c(c23)CCCC4)CCN1	+	3	-1	-1	-6	0
Cn1ncc(N=Cc2ccccc2)c1C(N)=O	i	2	0	-4	-2	0
O=S(=O)(Nc1cc(Cl)ccc1N1CCCCC1)c1cccs1	i	3	2	-1	-1	0
COc1ccc(CCNC(=O)C2CC3Cn4c(nc5cc6ccccc6cc54)C3N2C)cc1 (stereo not given)	.	.	.	-1	.	.
O=S(=O)(Nc1nccs1)c1cnc(Cl)c(Br)c1	i	5	-5	-4	8	0
CCC(=O)N1CCN(c2ccc(NC(=S)NC(=O)C(C)C)cc2)CC1	+	2	3	-1	1	1
CCOCCCNC(=O)c1ccc2c(c1)OCO2	i	3	0	.	5	0
Cc1ccc(C)c(OCCn2c(=O)c3c(ncn3C3CCCC3)n(Cc3ccccc3)c2=O)c1	i	3	84*	1	-9	37
COc1ccc(S(=O)(=O)Nc2cc3c(C(C)=O)c(C)oc3c3ccccc23)cc1	+	11	11	.	-8	3
CN(CC(O)Cn1cnc2c1c(=O)n(C)c(=O)n2C)c1ccccc1 (stereo not given)	+	2	5	0	8	0
Cn1nc(-c2ccc(Cl)cc2)c2cc(C(=O)NCCCN3CCCC3)sc21	+	1	3	.	-27	2
CCOC(=O)c1oc2ccc(Br)cc2c1NC(=O)CN1CCN(C)CC1	i	1	4	1	-18	3
Oc1ccc(Nc2nc(N3CCCC3)c3ccccc3n2)cc1	+	5	2	1	-38	1
COc1ccc(N2C(=O)CC(c3cc(OC)c(OC)c(OC)c3)CC2=O)cc1	.	.	.	1	.	.
CCC1=NN2C(=N)/C(=C\c3cccn3-c3ccc(Cl)cc3)C(=O)N=C2S1	i	4	-4	0	13	-1
SMILES	Autophagy HCS	MT stabilizer	ABCG2 block	b-catenin transl	Arbovirus inh	ABCB1 block
CCN(CC(=O)NC1CCS(=O)(=O)C1)c1ccc(S(C)(=O)=O)cc1[N+](=O)[O-] (stereo not given)	+	3	3	1	7	0
CCCCCNC(=O)C(C#N)c1nc2ccccc2nc1N1CCCC1 (stereo not given)	+	2	5	-4	-3	1
Nc1cccc2nc3ccccc3cc12	+	3	5	.	-32	-1
COC(=O)Cc1[nH]n(-c2nc3ccccc3s2)c(=O)c1C(C)=O	i	2	5	2	-13	1
N#Cc1c(Cl)nsc1NC(=O)c1ccccc1	+	3	7	9	-2	-1
Cc1nc(SC2CC(=O)N(c3ccccc3)C2=O)n[nH]1 (stereo not given)	+	3	2	0	2	0
Cc1ccc(C(=O)O)cc1NC(=O)CCc1ccccc1	+	2	0	4	3	0
COC(=O)C1=C(O)/C(=C\c2cc(C)n(-c3ccccc3C)c2C)N=C1C	i	2	5	.	5	1
COc1ccc(/C=C2/C(=O)N(CC3CCCO3)C(=S)N2C)c(OC)c1 (stereo not given)	i	2	39	-1	52*	0
Cc1ccc(S(=O)(=O)NCCC(=O)NC2CCCC2)cc1	+	3	0	-1	6	0
CCn1c2ccccc2c2cc(NC(=O)c3cc(OC)cc(OC)c3)ccc21	i	9.6*	-6	11	-22	0
COc1cc(C(=O)NCCOc2cccc3cccnc23)cc(OC)c1OC	i	40*	1	41	-18	1
COc1cc(C(=O)Nc2ccc(Br)cc2C(=O)c2cc(OC)c(OC)c(OC)c2)cc(OC)c1OC	i	34*	3	4	-2	-1
CCOc1ccc(NS(=O)(=O)c2cc(NC(=O)c3cccc(C)c3)ccc2Cl)cc1	i	23*	13	12	-15	4
O=C(CSc1nc2c(sc3ccccc32)c(=O)n1CCc1ccccc1)NCc1ccco1	+	1	13	.	-16	1
CCCN(CCC)c1ncnc2c1cnn2-c1ccc(OC)cc1	i	1	3	0	-8	1
COC(=O)c1nc2ccc(N3CCOCC3)cc2c(C)c1C(=O)OC	+	4	4	-1	0	1
N#Cc1ccc(/C=N/NC(=O)c2cc(-c3cccs3)nc3ccccc23)cc1	i	17*	-3	116*	3	-1
COc1ccc(OC)c(NC(=O)c2sc3nc(Cc4ccccc4)cc(C(F)(F)F)c3c2N)c1	+	4	0	-5	-6	0
CCCCSc1cc(=O)[nH]c(N)n1	.	.	.	-1	.	.
CN(C(=O)CSc1ncccc1C(=O)O)c1ccccc1	i	5	0	0	3	0
COc1cc(CCC(=O)OCC(=O)Nc2ccccc2C#N)cc(OC)c1OC	i	4	2	-2	2	0
Cc1ccc(S(=O)(=O)N2c3ccccc3CC2C)cc1 (stereo not given)	i	13*	13	44	-12	7
CCN=C1S/C(=C\c2ccc(-c3cccc(C(=O)O)c3)o2)C(=O)N1CC	i	4	-2	-1	41*	-1
